Experimental data as given in publication PMC3282045 (Biochemistry, 2012).
Substitutions are numbered along the chain they refer to. In names and notes the source's numbering stands.

Columns and labels:
[1] = biological target: T1, human sulfite oxidase (HSO, human SO) (Homo sapiens, UniProt P51687); experiment: stopped-flow heme reduction; assay type: biochemical; conditions: read-out: Kd^sulfite; pH 8.5, 25 °C, anaerobic, no cyt c
T1 sequence (P51687 80-545): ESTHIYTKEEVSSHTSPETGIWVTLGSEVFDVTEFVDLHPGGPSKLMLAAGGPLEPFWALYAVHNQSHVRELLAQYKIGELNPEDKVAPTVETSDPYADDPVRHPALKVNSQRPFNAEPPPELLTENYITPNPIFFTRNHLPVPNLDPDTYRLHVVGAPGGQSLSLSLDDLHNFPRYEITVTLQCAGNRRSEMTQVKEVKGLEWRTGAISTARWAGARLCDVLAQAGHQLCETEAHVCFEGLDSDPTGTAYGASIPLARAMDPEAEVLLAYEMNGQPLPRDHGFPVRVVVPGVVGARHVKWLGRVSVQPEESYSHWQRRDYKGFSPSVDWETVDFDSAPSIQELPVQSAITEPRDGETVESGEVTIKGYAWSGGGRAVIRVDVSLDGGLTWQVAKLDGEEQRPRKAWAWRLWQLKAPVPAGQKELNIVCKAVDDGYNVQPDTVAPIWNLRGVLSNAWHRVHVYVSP
How it was run: (§1)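 Recombinant enzyme expressed in E. coli TP1000 and purified. Anaerobic stopped-flow at 25 °C (dead-time <1.5 ms, 10 mm path), with argon-sparged solutions prepared in an anaerobic chamber. Enzyme at 0.3–0.8 μM was mixed with varied sulfite, no cyt c. Heme Soret change followed at 425 or 430 nm. Traces were fitted to single or double exponentials for kobs, then kobs versus sulfite fitted hyperbolically for kred and Kd.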

[2] = biological target: T2, human sulfite oxidase (HSO, human SO) (Homo sapiens, UniProt P51687, R529Q); experiment: stopped-flow heme reduction; assay type: biochemical; conditions: read-out: Kd^sulfite; pH 8.5, 25 °C, anaerobic, no cyt c
T2 sequence (P51687 80-545 R529Q): T1 sequence (P51687 80-545) with R450Q
How it was run: as §1

[3] = biological target: T3, chicken sulfite oxidase (CSO, recombinant chicken SO) (Gallus gallus, UniProt P07850); experiment: steady-state cytochrome c reduction at […] nm; assay type: biochemical; conditions: read-out: Km^sulfite; pH 8.5, 25 °C, horse heart cyt c
T3 sequence (P07850 1-459): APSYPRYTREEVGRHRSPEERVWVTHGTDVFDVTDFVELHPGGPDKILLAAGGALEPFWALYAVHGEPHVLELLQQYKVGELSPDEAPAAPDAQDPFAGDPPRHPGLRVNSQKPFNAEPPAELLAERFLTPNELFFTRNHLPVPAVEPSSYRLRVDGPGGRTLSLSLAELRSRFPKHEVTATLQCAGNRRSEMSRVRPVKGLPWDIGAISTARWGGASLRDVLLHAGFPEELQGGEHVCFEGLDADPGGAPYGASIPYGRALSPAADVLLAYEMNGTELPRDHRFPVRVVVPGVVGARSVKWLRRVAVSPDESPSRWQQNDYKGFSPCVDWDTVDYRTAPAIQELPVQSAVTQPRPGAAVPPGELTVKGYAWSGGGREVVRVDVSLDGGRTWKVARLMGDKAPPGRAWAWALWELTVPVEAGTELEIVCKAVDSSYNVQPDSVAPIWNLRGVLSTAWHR

[4] = biological target: T4, human sulfite oxidase (HSO, human SO) (Homo sapiens, UniProt P51687, R529M); experiment: stopped-flow heme reduction; assay type: biochemical; conditions: read-out: Kd^sulfite; pH 8.5, 25 °C, anaerobic, no cyt c
T4 sequence (P51687 80-545 R529M): T1 sequence (P51687 80-545) with R450M
How it was run: as §1

[5] = substrate: O=S(O)O; experiment: purified protein; assay type: biochemical, Homo sapiens; conditions: pH 8.5, 25 °C, horse heart cyt c
[6] = substrate: O=[N+]([O-])O; experiment: purified protein; assay type: biochemical, Homo sapiens; conditions: pH 8.5, 25 °C, anaerobic, dithionite-reduced methyl viologen

Q: With `O=S(O)O` [sulfite] as the molecule, how does the Kd [1] read?
A: 6.72 µM

Q: What about the Kd [2] of the same molecule?
A: 227 µM

Q: And the Km [3]?
A: 8.53 µM

Q: What about the Kd [4] of the same molecule?
A: 73.4 µM

B1: human sulfite oxidase (HSO, human SO) (Homo sapiens; V531M) (protein)
chain: T1 sequence (P51687 80-545) with V452M
Q: What does the source list for B1?
A: Km [5]: 3.54 µM; kcat [5]: 15.8 s⁻¹

B2: human sulfite oxidase (HSO, human SO) (Homo sapiens; R529M/Y400N) (protein)
chain: T1 sequence (P51687 80-545) with Y321N, R450M
Q: What does the source list for B2?
A: Km [5]: 42990 µM; kcat [5]: 1.42 s⁻¹

B3: human sulfite oxidase (HSO, human SO) (Homo sapiens) (protein)
chain: T1 sequence (P51687 80-545)
Q: What does the source list for B3?
A: Km [5]: 8.25 µM; kcat [5]: 26.9 s⁻¹; Km [6]: 43000 µM; kcat [6]: < 0.1 s⁻¹

B4: human sulfite oxidase (HSO, human SO) (Homo sapiens; Y400N) (protein)
chain: T1 sequence (P51687 80-545) with Y321N
Q: Which results are given for B4?
A: Km [5]: 850 µM; kcat [5]: 16.91 s⁻¹
